In ChEMBL document CHEMBL3817745, “Structure-Activity Relationship for the 4(3H)-Quinazolinone Antibacterials” (J Med Chem, 2016):
≈ marks a conversion by molar mass, not a printed value. Calls of active or inactive are those of the source. The rule behind the calls is not given here.

Experiments:
[1] = test system: Staphylococcus epidermidis; assay: Antibacterial activity against Staphylococcus epidermidis ATCC 35547 incubated for 16 to 20 hrs by microdilution method; assay type: functional
In short: (§1)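 CLSI broth microdilution. 2-fold serial dilutions were made in cation-adjusted Mueller–Hinton broth, with 5% lysed horse blood added for Streptococcus strains, in triplicate. Inoculum 5×10^5 CFU/mL. Plates incubated 36 °C for 16–20 h. MIC taken as the lowest concentration visibly inhibiting growth.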

[2] = Drug level in uninfected thighs of ICR mouse neutropenic thigh model of methicillin-resistant Staphylococcus aureus NRS70 infection at 20 mg/kg, sc tid administered every 8 hrs starting from 1 hr post infection and measured 7 hrs post last dose by UPLC analysis; assay type: ADME, organism-based; settings: read-out: Drug uptake
In short: (§2)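 Neutropenic thigh model (cyclophosphamide 200 mg/kg ip, NRS70 im), sc doses at 1, 9 and 17 h; at 24 h cardiac blood and uninfected thigh taken (n = 8 per group); thigh homogenate supernatant and plasma acetonitrile-quenched with internal standard, analysed by UPLC with MRM detection.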

HepG2 = assay: Cytotoxicity against human HepG2 cells incubated for 16 hrs by XTT assay; assay type: cell-based; settings: HepG2, 16 h
In short: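 HepG2 cells were tested with an XTT viability read-out, in triplicate. IC50 was obtained by nonlinear regression.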

Bacillus licheniformis = assay: Antibacterial activity against Bacillus licheniformis ATCC 12759 incubated for 16 to 20 hrs by microdilution method; assay type: functional; in short: as §1
Mus musculus = assay: Tmax in ICR mouse peritonitis model infected with methicillin resistant Staphylococcus aureus ATCC 27660 at 10 mg/kg, po administered as single dose through gavage by UPLC analysis; assay type: ADME, organism-based; settings: in vivo
In short: (§3)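 Female ICR mice, single 10 mg/kg oral gavage in 25% DMSO/55% propylene glycol/20% PBS (2.5 mg/mL); n = 3 per time point; terminal blood 0.5–30 h; plasma protein-precipitated with acetonitrile containing internal standard, quantified by UPLC-UV or MRM against mouse-plasma calibration curve (0–50 μg/mL).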

Escherichia coli = assay: Antibacterial activity against Escherichia coli ATCC 25922 incubated for 16 to 20 hrs by microdilution method; assay type: functional; in short: as §1
Staphylococcus aureus [3] = assay: […] activity against multidrug resistant Staphylococcus aureus ATCC 27660; assay type: functional; settings: read-out: MBC99.9
Streptococcus pyogenes = assay: Antibacterial activity against Streptococcus pyogenes ATCC 49399 incubated for 16 to 20 hrs by microdilution method; assay type: functional; in short: as §1
[4] = Clearance in ICR mouse peritonitis model infected with methicillin resistant Staphylococcus aureus ATCC 27660 at 10 mg/kg, iv administered as single dose measured up to 8 hrs by UPLC analysis; assay type: ADME, organism-based; settings: in vivo
In short: (§4)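 Fast PK: female ICR mice (n = 2 per time point) given single tail-vein iv injection at 5, 10 or 20 mg/kg in 25% DMSO/65% propylene glycol/10% water (2.5, 5 or 10 mg/mL); terminal cardiac blood at 5 min, 40 min, 2, 4, 8 h; plasma analysed by UPLC with internal standard calibration.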

Staphylococcus aureus [5] = assay: Antibacterial activity against mecA-positive multidrug resistant Staphylococcus aureus COL NRS100 incubated for 16 to 20 hrs by microdilution method; assay type: functional
Enterococcus faecalis [6] = assay: Antibacterial activity against methicillin-susceptible Enterococcus faecalis ATCC 29212 incubated for 16 to 20 hrs by microdilution method; assay type: functional; in short: as §1
Staphylococcus aureus [7] = assay: Antibacterial activity against vancomycin/methicillin-resistant Staphylococcus aureus VRS2 clinical isolate incubated for 16 to 20 hrs by microdilution method; assay type: functional
[8] = Terminal half life in ICR mouse peritonitis model infected with methicillin resistant Staphylococcus aureus ATCC 27660 at 10 mg/kg, iv administered as single dose by UPLC analysis; assay type: ADME, organism-based; settings: ICR, in vivo, read-out: beta t1/2
Staphylococcus aureus [9] = assay: Antibacterial activity against methicillin resistant Staphylococcus aureus ATCC 27660 infected in iv dosed ICR mouse model of peritonitis assessed as mouse survival administered at 30 mins and 4.5 hrs post infection measured for 48 hrs; assay type: functional; settings: ATCC 27660, iv
Acinetobacter baumannii = assay: Antibacterial activity against Acinetobacter baumannii ATCC 17961 incubated for 16 to 20 hrs by microdilution method; assay type: functional; in short: as §1
[10] = AUC (0 to last) in ICR mouse peritonitis model infected with methicillin resistant Staphylococcus aureus ATCC 27660 at 10 mg/kg, po administered as single dose through gavage measured after 30 hrs by UPLC analysis; assay type: ADME, organism-based; set-up: dose 10 mg/kg, time 0 - last, route oral; settings: ICR, in vivo; in short: as §3
[11] = Volume of distribution in ICR mouse peritonitis model infected with methicillin resistant Staphylococcus aureus ATCC 27660 at 10 mg/kg, iv administered as single dose measured up to 24 hrs by UPLC analysis; assay type: ADME, organism-based; settings: ICR, in vivo
[12] = AUC (0 to infinity) in ICR mouse peritonitis model infected with methicillin resistant Staphylococcus aureus ATCC 27660 at 10 mg/kg, po administered as single dose through gavage by UPLC analysis; assay type: ADME, organism-based; set-up: dose 10 mg/kg, route oral, time infinity; settings: ICR, in vivo; in short: as §3
Streptococcus oralis = assay: Antibacterial activity against Streptococcus oralis ATCC 9811 incubated for 16 to 20 hrs by microdilution method; assay type: functional; in short: as §1
[13] = Terminal half life in ICR mouse peritonitis model infected with methicillin resistant Staphylococcus aureus ATCC 27660 at 10 mg/kg, po administered as single dose through gavage by UPLC analysis; assay type: ADME, organism-based; settings: ICR, in vivo, read-out: beta t1/2; in short: as §3
[14] = Cmax in ICR mouse peritonitis model infected with methicillin resistant Staphylococcus aureus ATCC 27660 at 10 mg/kg, po administered as single dose through gavage measured at 1 hr post dose by UPLC analysis; assay type: ADME, organism-based; set-up: dose 10 mg/kg, route oral; settings: in vivo
[15] = AUC (0 to last) in ICR mouse peritonitis model infected with methicillin resistant Staphylococcus aureus ATCC 27660 at 10 mg/kg, iv administered as single dose measured up to 8 hrs by UPLC analysis; assay type: ADME, organism-based; set-up: dose 10 mg/kg, time 0 - last, route intravenous; settings: ICR, in vivo; in short: as §4
Staphylococcus aureus [16] = assay: […] activity against methicillin-resistant Staphylococcus aureus NRS70; assay type: functional; settings: read-out: MBC99.9
Staphylococcus aureus [17] = assay: Antibacterial activity against vancomycin/methicillin-resistant Staphylococcus aureus VRS1 clinical isolate incubated for 16 to 20 hrs by microdilution method; assay type: functional
Bacillus cereus = assay: Antibacterial activity against Bacillus cereus ATCC 13061 incubated for 16 to 20 hrs by microdilution method; assay type: functional; in short: as §1
[18] = test system: Staphylococcus haemolyticus; assay: Antibacterial activity against Staphylococcus haemolyticus ATCC 29970 incubated for 16 to 20 hrs by microdilution method; assay type: functional
[19] = AUC (0 to infinity) in ICR mouse peritonitis model infected with methicillin resistant Staphylococcus aureus ATCC 27660 at 10 mg/kg, iv administered as single dose by UPLC analysis; assay type: ADME, organism-based; set-up: dose 10 mg/kg, time infinity, route intravenous; settings: ICR, in vivo
[20] = Plasma concentration in ICR mouse neutropenic thigh model of methicillin-resistant Staphylococcus aureus NRS70 infection at 20 mg/kg, sc tid administered every 8 hrs starting from 1 hr post infection and measured 7 hrs post last dose by UPLC analysis; assay type: ADME, organism-based; in short: as §2
[21] = Oral bioavailability in ICR mouse peritonitis model infected with methicillin resistant Staphylococcus aureus ATCC 27660 at 10 mg/kg administered as single dose through gavage by UPLC analysis; assay type: ADME, organism-based; settings: ICR, in vivo; in short: as §3
[22] = Hemolytic activity against human RBC at 64 ug/ml relative to control; assay type: ADME, cell-based, Erythrocyte; settings: red blood cells, read-out: Activity
In short: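 Hemolysis was measured at a fixed 64 μg/mL on a 10% red-cell suspension from heparinized human blood. Triton-X served as the positive control, and results are given as percent hemolysis.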

Enterococcus faecium = assay: Antibacterial activity against Enterococcus faecium NCTC 7171 incubated for 16 to 20 hrs by microdilution method; assay type: functional; in short: as §1
Klebsiella aerogenes = assay: Antibacterial activity against Enterobacter aerogenes ATCC 35029 incubated for 16 to 20 hrs by microdilution method; assay type: functional; in short: as §1
[23] = Protein binding in human plasma at 10 uM after 6 hrs by UPLC based equillibrium dialysis method; assay type: ADME, cell-free; settings: read-out: PPB (converted)
Staphylococcus aureus [24] = assay: Antibacterial activity against mecA-positive multidrug resistant Staphylococcus aureus NRS120 incubated for 16 to 20 hrs by microdilution method; assay type: functional
Staphylococcus aureus [25] = assay: Antibacterial activity against mecA-positive multidrug resistant Staphylococcus aureus NRS119 incubated for 16 to 20 hrs by microdilution method; assay type: functional
Staphylococcus aureus [26] = assay: Antibacterial activity against methicillin-resistant Staphylococcus aureus NRS70 in ICR mouse neutropenic thigh infection model assessed as reduction in bacterial load at 20 mg/kg, sc tid administered every 8 hrs starting from 1 hr post infection and measured 7 hrs post last dose; assay type: functional, organism-based
In short: (§5)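 Female ICR mice (n = 8 per group) made neutropenic with ip cyclophosphamide 200 mg/kg at 4 days and 1 day pre-infection; 100 μL NRS70 (~1×10^6 CFU/mL in brain–heart infusion) injected im into right thigh; sc doses at 1, 9, 17 h; thighs harvested at 24 h, homogenized, plated in triplicate on LB agar; log10 CFU/g.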

Enterococcus faecalis [27] = assay: Antibacterial activity against vancomycin-resistant Enterococcus faecalis 99 clinical isolate incubated for 16 to 20 hrs by microdilution method; assay type: functional
Pseudomonas aeruginosa = assay: Antibacterial activity against Pseudomonas aeruginosa […] incubated for 16 to 20 hrs by microdilution method; assay type: functional; in short: as §1
Klebsiella pneumoniae = assay: Antibacterial activity against Klebsiella pneumoniae ATCC 700603 incubated for 16 to 20 hrs by microdilution method; assay type: functional; in short: as §1
Plasma = assay: Drug level in plasma of ICR mouse neutropenic thigh model of methicillin-resistant Staphylococcus aureus NRS70 infection at 10 mg/kg, sc tid administered every 8 hrs starting from 1 hr post infection and measured 7 hrs post last dose by UPLC analysis; assay type: ADME, organism-based; settings: in vivo, BLD = below limit of detection; in short: as §2
[28] = Drug level in uninfected thighs of ICR mouse neutropenic thigh model of methicillin-resistant Staphylococcus aureus NRS70 infection at 10 mg/kg, sc tid administered every 8 hrs starting from 1 hr post infection and measured 7 hrs post last dose by UPLC analysis; assay type: ADME, organism-based; settings: in vivo, BLD = below limit of detection; in short: as §2
Staphylococcus aureus [29] = assay: […] activity against methicillin-susceptible Staphylococcus aureus ATCC 29213; assay type: functional; settings: read-out: MBC99.9
Staphylococcus aureus [30] = assay: Antibacterial activity against methicillin-resistant Staphylococcus aureus NRS70 in ICR mouse neutropenic thigh infection model assessed as reduction in bacterial load at 10 mg/kg, sc tid administered every 8 hrs starting from 1 hr post infection and measured 7 hrs post last dose; assay type: functional, organism-based; in short: as §5

SMILES: N#Cc1ccc(/C=C/c2nc3ccccc3c(=O)n2-c2cccc(C(=O)O)c2)cc1
- MIC [1]: 1 µg/mL (≈ 2.54 µM)
- concentration at 7 h [2]: 24 ng/mL
- IC50 (HepG2): 62.9 µg/mL (≈ 160 µM)
- MIC (Bacillus licheniformis): > 128 µg/mL
- Tmax (Mus musculus): 1 h
- MIC (Escherichia coli): ≥ 16 µg/mL
- MBC (Staphylococcus aureus [3]): 64 µg/mL (≈ 163 µM)
- MIC (Streptococcus pyogenes): > 128 µg/mL
- clearance [4]: 6.9 mL/min/kg
- MIC (Staphylococcus aureus [5]): 16 µg/mL (≈ 40.7 µM)
- MIC (Enterococcus faecalis [6]): > 128 µg/mL
- MIC (Staphylococcus aureus [7]): 2 µg/mL (≈ 5.08 µM)
- half-life [8]: ≥ 20 h
- ED50 (Staphylococcus aureus [9]): 9.4 mg/kg
- MIC (Acinetobacter baumannii): ≥ 16 µg/mL
- AUC(0-t) at 30 h [10]: 6800 ng·h/mL
- Vd [11]: 0.3 L/kg
- AUC(0-inf) [12]: 12300 ng·h/mL
- MIC (Streptococcus oralis): > 128 µg/mL
- half-life [13]: > 20 h
- Cmax [14]: 1300 ng/mL
- AUC(0-t) at 8 h [15]: 19700 ng·h/mL
- MBC (Staphylococcus aureus [16]): 32 µg/mL (≈ 81.3 µM)
- MIC (Staphylococcus aureus [17]): 16 µg/mL (≈ 40.7 µM)
- MIC (Bacillus cereus): > 128 µg/mL
- MIC [18]: 1 µg/mL (≈ 2.54 µM)
- AUC(0-inf) [19]: 24300 ng·h/mL
- concentration at 7 h [20]: 1130 ng/mL
- bioavailability [21]: 50%
- hemolysis at 64 ug/ml [22]: < 1%
- MIC (Enterococcus faecium): > 128 µg/mL
- MIC (Klebsiella aerogenes): ≥ 16 µg/mL
- fraction unbound at 6 h, 10 µM [23]: 0.035
- MIC (Staphylococcus aureus [24]): 8 µg/mL (≈ 20.3 µM)
- MIC (Staphylococcus aureus [25]): 8 µg/mL (≈ 20.3 µM)
- Activity (Staphylococcus aureus [26]): inactive
- MIC (Enterococcus faecalis [27]): > 128 µg/mL
- MIC (Pseudomonas aeruginosa): ≥ 16 µg/mL
- MIC (Klebsiella pneumoniae): ≥ 16 µg/mL

SMILES: CC(=O)NC[C@H]1CN(c2ccc(N3CCOCC3)c(F)c2)C(=O)O1 [LINEZOLID]
- MIC [1]: 1 µg/mL (≈ 2.96 µM)
- MBC (Staphylococcus aureus [3]): 16 µg/mL (≈ 47.4 µM)
- Cp (Plasma): BLD
- MBC (Staphylococcus aureus [16]): 8 µg/mL (≈ 23.7 µM)
- MIC [18]: 2 µg/mL (≈ 5.93 µM)
- Drug uptake [28]: BLD
- MIC (Enterococcus faecium): 2 µg/mL (≈ 5.93 µM)
- MIC (Staphylococcus aureus [24]): 32 µg/mL (≈ 94.9 µM)
- MIC (Staphylococcus aureus [25]): 32 µg/mL (≈ 94.9 µM)
- MBC (Staphylococcus aureus [29]): 16 µg/mL (≈ 47.4 µM)
- Activity (Staphylococcus aureus [30]): Active
